# Source: ChEMBL document CHEMBL1148647, “Structure-activity relationship studies on a series of novel, substituted 1-benzyl-5-phenyltetrazole P2X7 antagonists” (J Med Chem, 2006)
# Calls of active or inactive are those of the source.
# How the values were obtained:
# [1] = test system: THP-1; test: Ability to block pore formation in human THP1 cells assessed as inhibition of YO-PRO-1 diiodide dye uptake; format: functional, cell-based
# Summary of the method: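 Differentiated human THP-1 cells stimulated with agonist BzATP for 1 h in presence of test compound. Pore formation read as inhibition of cellular uptake of the impermeable dye YO-PRO-1 diiodide.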
# [2] = target: T1, P2X purinoceptor 7 (Rattus norvegicus, UniProt Q64663); test: Antagonist activity at rat P2X7 receptor expressed in human 1321N1 cells assessed as inhibition of calcium flux by FLIPR; format: functional, cell-based
# T1 sequence (Q64663 whole entry): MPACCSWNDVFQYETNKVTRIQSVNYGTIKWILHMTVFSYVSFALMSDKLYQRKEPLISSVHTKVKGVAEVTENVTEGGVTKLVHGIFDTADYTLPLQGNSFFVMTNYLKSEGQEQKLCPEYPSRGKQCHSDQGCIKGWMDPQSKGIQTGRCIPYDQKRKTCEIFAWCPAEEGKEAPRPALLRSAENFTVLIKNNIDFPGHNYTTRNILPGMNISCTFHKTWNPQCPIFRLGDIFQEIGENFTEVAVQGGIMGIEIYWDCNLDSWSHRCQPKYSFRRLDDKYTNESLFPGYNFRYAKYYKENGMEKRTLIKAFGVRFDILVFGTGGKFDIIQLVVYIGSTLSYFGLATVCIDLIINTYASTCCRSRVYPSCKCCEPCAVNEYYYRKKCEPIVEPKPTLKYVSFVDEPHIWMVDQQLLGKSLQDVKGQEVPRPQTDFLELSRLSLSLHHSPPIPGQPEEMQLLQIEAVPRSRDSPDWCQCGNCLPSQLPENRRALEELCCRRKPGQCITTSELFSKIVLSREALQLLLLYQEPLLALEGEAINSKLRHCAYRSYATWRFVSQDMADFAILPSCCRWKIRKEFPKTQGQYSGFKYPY
# Summary of the method: (§1)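 Recombinant P2X7 (human or rat) stably transfected into human 1321N1 astrocytoma cells lacking endogenous P2X receptor function. Fluo-4 calcium dye, FLIPR read-out. 5-min antagonist pretreatment, then BzATP agonist. IC50 determined.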
# [3] = test system: THP-1; test: Inhibition of ILbeta production in human THP1 cells; format: functional, cell-based
# Summary of the method: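 Human THP-1 cells differentiated with LPS and IFNγ, then stimulated with BzATP for 30 min in presence of test compound. Released IL-1β quantified by EIA.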
# [4] = target: T2, P2X purinoceptor 7 (Homo sapiens, UniProt Q99572); test: Antagonist activity at human P2X7 receptor expressed in human 1321N1 cells assessed as inhibition of calcium flux by FLIPR; format: functional, cell-based; summary of the method: as §1
# T2 sequence (Q99572 whole entry): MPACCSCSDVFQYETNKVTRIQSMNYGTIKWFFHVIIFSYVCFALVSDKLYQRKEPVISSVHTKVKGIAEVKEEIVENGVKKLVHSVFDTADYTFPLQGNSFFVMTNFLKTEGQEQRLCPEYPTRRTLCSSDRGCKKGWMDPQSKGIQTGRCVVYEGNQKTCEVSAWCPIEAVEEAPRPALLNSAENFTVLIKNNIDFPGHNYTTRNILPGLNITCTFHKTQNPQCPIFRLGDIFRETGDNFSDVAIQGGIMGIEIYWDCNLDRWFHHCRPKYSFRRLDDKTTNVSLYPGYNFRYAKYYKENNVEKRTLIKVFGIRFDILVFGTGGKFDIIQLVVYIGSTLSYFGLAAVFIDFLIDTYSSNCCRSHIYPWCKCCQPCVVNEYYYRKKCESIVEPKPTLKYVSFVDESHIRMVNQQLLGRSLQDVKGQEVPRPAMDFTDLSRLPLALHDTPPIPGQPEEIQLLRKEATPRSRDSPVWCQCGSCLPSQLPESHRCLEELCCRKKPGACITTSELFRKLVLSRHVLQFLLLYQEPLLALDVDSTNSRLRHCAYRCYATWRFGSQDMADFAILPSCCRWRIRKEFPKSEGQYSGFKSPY
# [5] = test system: Rattus norvegicus; test: Reversal of mechanical allodynia in L5/L6 spinal nerve tight ligation model of neuropathic pain in ip dosed rat; format: functional
# Summary of the method: (§2)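 Spinal nerve ligation (L5/L6, Chung) done 7-14 days before testing. Antagonist given ip at 10-300 µmol/kg. Von Frey hair applied 30 min after dosing. Paw withdrawal threshold on injured (left) side compared with contralateral paw. ED50 and maximal response relative to contralateral side derived.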
# [6] = test system: Rattus norvegicus; test: Reversal of mechanical allodynia in L5/L6 spinal nerve tight ligation model of neuropathic pain in ip dosed rat relative to control; format: functional; summary of the method: as §2
# [7] = Oral bioavailability in rat at 10 umol/kg, ip; format: ADME, organism-based; conditions: in vivo, intraperitoneal, read-out: Activity
# [8] = Half life in rat at 10 umol/kg; format: ADME, organism-based; conditions: in vivo
# [9] = test system: Rattus norvegicus; test: Impairment of motor function in rat by rotarod assay up to 300 umol/kg, ip; format: functional, organism-based
# Summary of the method: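 Accelerating rotarod, ip dosing up to 300 µmol/kg. Time for the animal to fall from the rod recorded.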
Structure (SMILES),IC50 [1] [nM],IC50 [2] [nM],IC50 [4] [nM],other results
FC(F)(F)c1cccc(-c2nnnn2Cc2cccnc2)c1Cl,158,63.1,12.6,IC50 [3]: 79.4 nM
Clc1cccc(-c2nnnn2Cc2ccncc2)c1Cl,2000,3160,794,IC50 [3]: 20000 nM
Clc1c(-c2nnnn2Cc2ccccc2)ccc(N2CCCC2)c1Cl,,,> 10000,
Clc1cccc(-c2nnnn2Cc2cccnc2)c1,> 10000,,7940,
Clc1ccc(-c2nnnn2Cc2cccnc2)cc1Cl,7940,,3980,
COc1cccc(-c2nnnn2Cc2ccccc2Cl)c1OC,> 10000,,3980,
Fc1c(-c2nnnn2Cc2cccnc2)cccc1C(F)(F)F,501,79.4,63.1,IC50 [3]: 501 nM
Fc1ccc(-n2nnnc2Cc2cccnc2)c(Cl)c1C(F)(F)F,158,,20,
O=C(NCC12CC3CC(CC(C3)C1)C2)c1cccc(Cl)c1Cl,,,63.1,
Cc1noc(C)c1Cn1nnnc1-c1cccc(Cl)c1Cl,794,,158,
Cc1ncccc1Cn1nnnc1-c1cccc(Cl)c1Cl,200,200,31.6,IC50 [3]: 158 nM
Clc1cccc(-c2nnnn2CCc2cccnc2)c1Cl,> 10000,,12600,
Clc1cccc(-c2nnnn2Cc2cccnc2)c1Cl,200,316,,ED50 [5]: 76 µmol/kg; IC50 [3]: 398 nM; Activity [6]: 78%; bioavailability [7]: 19%; half-life [8]: 1 h; Activity [9]: inactive
Fc1cccc(-c2nnnn2Cc2cccnc2)c1C(F)(F)F,,,631,
Clc1ccccc1-c1nnnn1Cc1cccnc1,,,15800,
c1ccc(Cn2nnnc2-c2cccc3ncccc23)cc1,> 10000,,15800,
Fc1ccc(-c2nnnn2Cc2cccnc2)c(Cl)c1Cl,398,,12.6,
Clc1ccc(-c2nnnn2Cc2cccnc2)c(Cl)c1Cl,1350,,200,
Clc1cccc(-c2nnnn2Cc2ccccc2)c1Cl,501,79.4,39.8,
c1ccc(-c2nnnn2Cc2cccnc2)cc1,> 10000,,25100,
Clc1cccc(-n2nnnc2Cc2cccnc2)c1Cl,398,,100,
c1ccc(Cn2nnnc2-c2cccc3cccnc23)cc1,,,25100,
Cc1ccccc1Cn1nnnc1-c1cccc(C)c1C,1260,,251,
Cc1ccccc1Cn1nnnc1-c1cccc(Cl)c1Cl,126,63.1,15.8,IC50 [3]: 158 nM
Clc1cccc(-c2nnnn2Cc2ccccn2)c1Cl,2000,,501,
Cc1nc(C)c(Cn2nnnc2-c2cccc(Cl)c2Cl)s1,251,1260,50.1,
FC(F)(F)c1cccc(-n2nnnc2Cc2cccnc2)c1Cl,50.1,50.1,12.6,IC50 [3]: 25.1 nM
Fc1ccc(-n2nnnc2Cc2cccnc2)c(Cl)c1Cl,,100,25.1,IC50 [3]: 39.8 nM
c1ccc(Cn2nnnc2-c2ccncc2)cc1,,,31600,
Clc1ccc(Cl)c(-c2nnnn2Cc2cccnc2)c1,> 10000,,15800,
